Results gathered from unrelated publications.
Protocols differ between the studies behind these lines.
Nectin-4: Nectin-4 (Homo sapiens, UniProt Q96NY8)
PFF0160c: Dihydroorotate dehydrogenase (quinone), mitochondrial (PFF0160c, Plasmodium falciparum, UniProt Q08210)
Oprm1: Mu-type opioid receptor (Oprm1, Mus musculus, UniProt P42866)

CCCC[C@@H]1NC(=O)[C@H](Cc2ccc(O)cc2)NC(=O)[C@@H]2CCCN2C(=O)[C@H](CC(N)=O)NC(=O)[C@H](C)NC(=O)[C@H](Cc2ccccc2)NC(=O)[C@@H]2CSCCC(=O)N3CN(CN(C3)C(=O)CCSC[C@H](NC(C)=O)C(=O)N[C@@H](CC(C)(C)C)C(=O)N3CCC[C@H]3C(=O)N[C@@H](CCC(=O)O)C(=O)N[C@H](CCCCNC(=O)CCc3cn(CCOCCOCCOCCOCCOCCC(=O)N[C@H]4CSCCC(=O)N5CN6CN(C5)C(=O)CCSC[C@H](NC(=O)[C@@H](CC(=O)O)NC(=O)[C@H](Cc5cccc7ccccc57)NC(=O)[C@@H]5CCCN5C4=O)C(=O)N[C@@H](CCSC)C(=O)N[C@@H](CCCCNC(=N)N)C(=O)N[C@@H](CC(=O)O)C(=O)N[C@@H](Cc4c[nH]c5ccccc45)C(=O)N[C@@H](CO)C(=O)N[C@@H]([C@@H](C)O)C(=O)N4CCC[C@H]4C(=O)N4C[C@H](O)C[C@H]4C(=O)N[C@@H](Cc4c[nH]c5ccccc45)C(=O)N[C@H](C(N)=O)CSCCC6=O)nn3)C(=O)N3CCC[C@H]3C(=O)N[C@@H](Cc3ccc(O)cc3)C(=O)N2)C(=O)CCSC[C@@H](C(N)=O)NC1=O  Kd (Nectin-4; binding, SPR): 1.4 nM
CC(C)C(NC(=O)Cc1cccc2ccccc12)C(=O)Nc1cccc(C#N)c1 (stereo not shown)  IC50 (PFF0160c; enzyme activity, inhibitor, absorbance): 1550 nM
COc1ccc(CN2CCN(Cc3ccccc3)CC2)cc1  Ki (Sigma non-opioid intracellular receptor 1 (SIGMAR1, Homo sapiens, UniProt Q99720); ligand displacement, radioligand): 13.8 nM
O=C(N[C@@H]1C=C[C@@]2(O)[C@H]3Cc4ccc(O)c5c4[C@@]2(CCN3CC2CC2)[C@H]1O5)c1n[nH]c2ccccc12  Ki (Oprm1; ligand displacement, radioligand): 0.32 nM
CC(=O)Nc1sc(C)c(C)c1CN1CCc2ccccc2C1  IC50 (Dihydroorotate dehydrogenase (quinone), mitochondrial (PFF0160c, Plasmodium falciparum, UniProt Q08210, E182D); enzyme activity, inhibitor, absorbance): 1940 nM
CCCC[C@@H]1NC(=O)[C@H](Cc2ccc(O)cc2)NC(=O)[C@@H]2CCCN2C(=O)[C@H](CC(=O)O)NC(=O)[C@H](C)NC(=O)[C@H](Cc2ccccc2)NC(=O)[C@@H]2CSCCC(=O)N3CN(CN(C3)C(=O)CCSC[C@@H](C(=O)N[C@@H](C)C(N)=O)NC1=O)C(=O)CCSC[C@H](NC(C)=O)C(=O)N[C@@H](CC(C)(C)C)C(=O)N1CCC[C@H]1C(=O)N[C@@H](CCC(=O)O)C(=O)N[C@H](CCCCNC(=O)CCc1cn(CCOCCOCCOCCOCCOCCC(=O)N[C@H]3CSCCC(=O)N4CN5CN(C4)C(=O)CCSC[C@H](NC(=O)CNC(=O)[C@H](Cc4ccccc4)NC(=O)[C@@H]4CCCN4C3=O)C(=O)N[C@@H](CCSC)C(=O)N[C@@H](CCCCNC(=N)N)C(=O)N[C@@H](CC(=O)O)C(=O)N[C@@H](Cc3c[nH]c4ccccc34)C(=O)N[C@@H](CO)C(=O)N[C@@H]([C@@H](C)O)C(=O)N3CCC[C@H]3C(=O)N3C[C@H](O)C[C@H]3C(=O)N[C@@H](Cc3c[nH]c4ccccc34)C(=O)N[C@H](C(N)=O)CSCCC5=O)nn1)C(=O)N1CCC[C@H]1C(=O)N[C@@H](Cc1ccc(O)cc1)C(=O)N2  Kd (Nectin-4; binding, SPR): 14 nM
O=C(N[C@@H]1C=C[C@@]2(O)[C@H]3Cc4ccc(O)c5c4[C@@]2(CCN3CC2CC2)[C@H]1O5)c1c[nH]c2ncccc12  Ki (Oprm1; ligand displacement, radioligand): 0.28 nM
CCn1c(-c2ccccc2)cc2nnc3ccccc3c21  IC50 (PFF0160c; enzyme activity, inhibitor, absorbance): 458 nM
CCCC[C@@H]1NC(=O)[C@H](Cc2ccc(O)cc2)NC(=O)[C@@H]2CCCN2C(=O)[C@H](CC(=O)O)NC(=O)[C@H](C)NC(=O)[C@H](Cc2ccccc2)NC(=O)[C@@H]2CSCCC(=O)N3CN(CN(C3)C(=O)CCSC[C@@H](C(=O)N[C@@H](CNC(=O)CCc3cn(CCOCCOCCOCCOCCOCCOCCOCCOCCOCCOCCNC(=O)N[C@H]4CSCCC(=O)N5CN6CN(C5)C(=O)CCSC[C@H](NC(=O)[C@@H](CC(=O)O)NC(=O)[C@H](Cc5cccc7ccccc57)NC(=O)[C@@H]5CCCN5C4=O)C(=O)N[C@@H](CCSC)C(=O)N[C@@H](CCCCNC(=N)N)C(=O)N[C@@H](CC(=O)O)C(=O)N[C@@H](Cc4c[nH]c5ccccc45)C(=O)N[C@@H](CO)C(=O)N[C@@H]([C@@H](C)O)C(=O)N4CCC[C@H]4C(=O)N4C[C@H](O)C[C@H]4C(=O)N[C@@H](Cc4c[nH]c5ccccc45)C(=O)N[C@H](C(N)=O)CSCCC6=O)nn3)C(N)=O)NC1=O)C(=O)CCSC[C@H](NC(=O)[C@H](C)NC(C)=O)C(=O)N[C@@H]([C@@H](C)CC)C(=O)N[C@@H](CCC(=O)O)C(=O)N[C@@H](CCC(=O)O)C(=O)NCC(=O)N[C@@H](CCC(N)=O)C(=O)N[C@@H](Cc1ccc(O)cc1)C(=O)N2  Kd (Nectin-4; binding, SPR): 1.7 nM
O=C(N[C@@H]1C=C[C@@]2(O)[C@H]3Cc4ccc(O)c5c4[C@@]2(CCN3CC2CC2)[C@H]1O5)c1c[nH]c2ccncc12  Ki (Oprm1; ligand displacement, radioligand): 0.94 nM
